Measured values: the EternaBench riboswitch data

System: MS2 coat protein
Assay: apparent Kd, MS2 coat protein; higher = weaker binding; RNA-MaP array; FMN 200 µM where present
Procedure, shortened: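 Stalled E. coli RNA polymerase produced the designs on Illumina sequencing-chip clusters. SNAP-549-labelled MS2 coat protein was added from 0.7 or 1.5 nM, doubling to 3 µM, without and then with constant ligand, in 100 mM Tris-HCl pH 7.5, 80 mM KCl, 4 mM MgCl2, BSA, DTT, yeast tRNA and Tween-20. The apparent Kd is the median of filtered per-cluster fits of green signal normalised to red-channel RNA signal and control-cluster median Fmax.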

[1] = designed as: ON switch for flavin mononucleotide, no ligand
[2] = ligand present: flavin mononucleotide, designed as: ON switch for flavin mononucleotide
[3] = designed as: OFF switch for flavin mononucleotide, no ligand
[4] = ligand present: flavin mononucleotide, designed as: OFF switch for flavin mononucleotide

Sequence: GGACGUCACAUGAACAUGAGGAUCACCCAUGUAACUAGACAUGAGGAUAUGGUUCCUAAUUGGAACCAGAAGGCAUGGACGUCC
- apparent Kd [1]: 224 nM
- apparent Kd [2]: 33 nM

Sequence: GAGUGGAAGGCCGCUACAUGAGGAUCACCCAUGUGCUAAGCACAGGAUAUCGCGCGGACCCGGCGCGAGAAGGGUGACGGCCUG
- apparent Kd [1]: 463 nM
- apparent Kd [2]: 268 nM

Sequence: GUGCCUUGGGAGAAGGCCCAAUGCAAAGCAUAGGGAGGAUAUUCAUAUAAUAAAUAAACAUGAGGAUCACCCAUGUGGCACAAA
- apparent Kd [1]: 479 nM
- apparent Kd [2]: 33.3 nM

Sequence: GUAUGAGCGAUAGGAUAUACUGAGAUUGAAUGGGUAGAAGGAUCACUUGUGUGGAAGACAUGAGGAUCACCCAUGUCACGGGCC
- apparent Kd [1]: 52.3 nM
- apparent Kd [2]: 157 nM

Sequence: UAAAUAUUAAAAGGAUAUUCAUACCGGAAACGGACAUGAGGAUCACCCAUGUGGCGAAAGCCUUGGGAGAAGGUAUUAUAAAAU
- apparent Kd [1]: 333 nM
- apparent Kd [2]: 248 nM

Sequence: AAAAAACAUGAGGAUCACCCAUGUCAGGAUAUACGAUAAAAAAAAAAAAAAAAAAAAUGUAGAAGGGACAAAAA
- apparent Kd [3]: 78.3 nM
- apparent Kd [4]: 73.9 nM

Sequence: ACAUGCCUGUCGAUGCUCGACAUGAGGAUCACCCAUGUACAGCAGGAUAUGCAGAACUAACUCGUGCAGAAGGGCUGUACCUAA
- apparent Kd [3]: 90.8 nM
- apparent Kd [4]: 226 nM

Sequence: CGGGCUGCCAGAGGAUAAUGGACAUGAGGAUCACCCAUGUGUCAGGAUAUGGGUUUCACAUGGACUCAGAAGGGACCAGCCCGA
- apparent Kd [1]: 82.5 nM
- apparent Kd [2]: 22.4 nM

Sequence: GCGACGAAAGUCGAACGAUGUAGCAGAAGGACAUGAGGAUCACCCAUGUCAGCUGUAACAGCCAUGUAGGAUAUGCUACAUCGA
- apparent Kd [3]: 4.26 nM
- apparent Kd [4]: 5.11 nM

Sequence: GGAUAGGACAGAGGAUAUACGUGCUAGAGAUACUAGCAAAAUUUCCUCACAUGAGGAUCACCCAUGUAGAAGGCUGUCCUACCG
- apparent Kd [3]: 17 nM
- apparent Kd [4]: 484 nM

Sequence: CCUCUACAUGAGGAUCACCCAUGUGAGGAUAUCUCGGAGCAACCACUUAAGGCGCUCCAGAGAAGGCACGUGUA
- apparent Kd [3]: 20.6 nM
- apparent Kd [4]: 28.9 nM

Sequence: GAAUAAUUGAUCCAAUAUAACAACAUGAGGAUCACCCAUGUGCAGGAUAUCGUGUGUGUUAUAUACGAGAAGGGCAAGAACUGU
- apparent Kd [3]: 729 nM
- apparent Kd [4]: 594 nM

Sequence: AAAAAACAUGAGGAUCACCCAUGUAAUAAAACGUCAGGAUAUUGAUUUUAUUAUUUAUUACAAGAAGGGACAAAAA
- apparent Kd [1]: 133 nM
- apparent Kd [2]: 57.6 nM

Sequence: UGAUCUUGGGUCAGGAUAUGCUGGUAUUUUUGCCAGCAGAAGGGACAUGAGGAUCACCCAUGUUCUUGGUUUUU
- apparent Kd [3]: 11.7 nM
- apparent Kd [4]: 14.9 nM

Sequence: UGUUGUUCAGGAUAUGGUGUGUUAUACAUGAGGAUCACCCAUGUGGGUCCUGGUUUGGCGUCAGAAGGGAAUGUUG
- apparent Kd [3]: 539 nM
- apparent Kd [4]: 396 nM

Sequence: AGCUGUGGCCGAGGAUAUCUGAAACUCAAAACCGAAAUAUAAUCGGACAUGAGGAUCACCCAUGUAGAGAAGGCGGUCUCAGCA
- apparent Kd [3]: 165 nM
- apparent Kd [4]: 307 nM

Sequence: CCGGAAACGGGUAGCCUGACAUGAGGAUCACCCAUGUAAUCCGAGGAUAUGGAUCCUAAUUGGAUCCAGAAGGUGGCAGGCUAC
- apparent Kd [1]: 463 nM
- apparent Kd [2]: 127 nM

Sequence: GCGUACUGAGGAUAUACAUGAGGAUCACCCAUGUUUCACAGCAUAUGUGAAGUUUUUUGUAGAAGGCAGUAUGC
- apparent Kd [3]: 29.6 nM
- apparent Kd [4]: 163 nM

Sequence: CUUGUGUUAGGAUAUGCGUUUCCGGUACGUCACCGGAUCUGGCAGAAGGGACAUGAGGAUCACCCAUGUUUGGC
- apparent Kd [3]: 46.6 nM
- apparent Kd [4]: 30.3 nM

Sequence: GCGUGUAAUGUAGGAUAUGACACAGGAAACUGGUCAGAAGGACAUGAGGAUCACCCAUGUAAAAUGUUCAAGAAUAACACAUGC
- apparent Kd [3]: 22.9 nM
- apparent Kd [4]: 37.8 nM

Sequence: GCUAUUGGCUAAGGAUAUGGAUACAUGAGGAUCACCCAUGUAUUUUUUGUGAUCAUAUAAAUGAUCCAGAAGGUAGCUGUUAGC
- apparent Kd [3]: 21.9 nM
- apparent Kd [4]: 62.1 nM

Sequence: UUUUUUCCUCAUGUACAUGAGGAACAUGAGGAUCACCCAUGUAGAAGGAUUUCCCUUAAAUUAAGAUAGGAUAUACAUAUAUUU
- apparent Kd [3]: 87 nM
- apparent Kd [4]: 70.5 nM

Sequence: AAUUGUCGUGAGGAUAUGUACGUUUUAGUAACGACAGAAGGCAUGACAUGAGGAUCACCCAUGUUGUAAUCUGG
- apparent Kd [3]: 82 nM
- apparent Kd [4]: 429 nM

Sequence: AUAUCUUGUCGAGGAUAUGUUGUAUUGAUCUGAAAACAUGAGGAUCACCCAUGUAUACGGUGGGAACAGAAGGUGGAUGUAGAA
- apparent Kd [3]: 318 nM
- apparent Kd [4]: 356 nM

Sequence: UAUGUAUUCGUAGGAUAUCCGUCGAGACCGUGUGGAGAAGGACGAACAUGAGGAUCACCCAUGUAUCAUGGUGUAGACAAUUUU
- apparent Kd [3]: 47.4 nM
- apparent Kd [4]: 186 nM

Sequence: CGUUGUAACGCAGGAUAUCCAAAGCUUUUUGCAGGAGAAGGGUGUUACAUGAGGAUCACCCAUGUGAAGGCCCGCAUUCCUCAU
- apparent Kd [3]: 5.57 nM
- apparent Kd [4]: 6.41 nM

Sequence: GUGCACACUCGAGGAUAUCGGAGAGUACUCCUUCGAGAAGGCGAUUCGUGCCGUGUUAUUCUGGACAUGAGGAUCACCCAUGUG
- apparent Kd [1]: 125 nM
- apparent Kd [2]: 39.9 nM

Sequence: AAUCCACAUGAGGAUCACCCAUGUGAGGAUAUGAUACUAUGUACUUCGGUACAUAGUAUCAGAAGGCACAUAAA
- apparent Kd [3]: 24.1 nM
- apparent Kd [4]: 81 nM

Sequence: GGAGCAACAUGAGGAUCACCCAUGUAGGAUAUCGCUAUUGUAAUCAUGAAACAUGAUUACAAUAGCGAGAAGGACAUAUGCUGG
- apparent Kd [3]: 24.9 nM
- apparent Kd [4]: 27.3 nM

Sequence: AAGAAACAUGAGGAUCACCCAUGUGAGAAUAUGGGAGGAUAUACAAGGACGUAAGUCAAGGUAGAAGGCCUAAGAA
- apparent Kd [1]: 171 nM
- apparent Kd [2]: 29.7 nM

Sequence: ACAUUGAAUGUGAGGAUAUCGAUGUGAUGGGUUGUCGAGAAGGCACAUGAGGAUCACCCAUGUGGGUUGUAGCA
- apparent Kd [3]: 144 nM
- apparent Kd [4]: 362 nM

Sequence: AUAAUGAGAGGAUAUACAUGAGGAUCACCCAUGUUAUUAUCACGGCGUGCUCCAUUACGUAGAAGGCUCAUUUA
- apparent Kd [3]: 117 nM
- apparent Kd [4]: 35.2 nM

Sequence: AUUUAUGGCCAGAAGGACAUGAGGAUCACCCAUGUAGGAUAUGGACGAUUUUGCUCGGUGGUUCGUUUAGGAAGCACCGGUGGU
- apparent Kd [1]: 9.59 nM
- apparent Kd [2]: 7.02 nM

Sequence: AAAACAUGAGGAUCACCCAUGUAAAGAACGGUUAAUAGAAGUGAGGAUAUACUAAAUUUUAGGUAGUAGAAGGCACUGGGUACA
- apparent Kd [1]: 21.5 nM
- apparent Kd [2]: 22.5 nM

Sequence: CAUUAAUUCAUUAUAGUUAUUAUACAGGAUAUGUUACAUGAGGAUCACCCAUGUUUUCAUGGUAAACAGAAGGGUAUAUCAAGU
- apparent Kd [3]: 124 nM
- apparent Kd [4]: 232 nM

Sequence: CGGCCAUAUCGAGGAUAUAAGUCUAGGACAUGAGGAUCACCCAUGUAUGUCUUAGAAGGCGAUAUGGCCAGCCUGUUACAGGCA
- apparent Kd [1]: 28.9 nM
- apparent Kd [2]: 5.83 nM

Sequence: CGCUAUUAUGUAGGAUAUACAUUUUUUAUGUAUGUAGAAGGACAUGAGGAUCACCCAUGUAAAUUAAUUUUAAUUAUCUUAGCG
- apparent Kd [3]: 16.4 nM
- apparent Kd [4]: 13.3 nM

Sequence: UCCAAAUCGUAGAAGGGUGACAUGAGGAUCACCCAUGUGCAGCGGCCGUGAACGGCCACGCUGCCACAGGAUAUACGAUGGAGU
- apparent Kd [1]: 48.4 nM
- apparent Kd [2]: 74 nM

Sequence: GUAGCAAUCGGAGGAUAUUCAUGAAACAUGAGGAUCACCCAUGUUAAUUUGGGAGAAGGCCGAUUGCUACAAGAGCGAAAGCUC
- apparent Kd [1]: 8.14 nM
- apparent Kd [2]: 5.35 nM

Sequence: GCACUGGAUGUAGGAUAUCAGGACGAUAAGUCCUGAGAAGGACAUGAGGAUCACCCAUGUAAAACUCCACCAGUGCAUAAUAUA
- apparent Kd [3]: 13.1 nM
- apparent Kd [4]: 17.9 nM

Sequence: GGUCGUCACAUAUACAUGAGGAUCACCCAUGUCAAAAGACAUGAGGAUAUGGAUCCUAAUUGGAUCCAGAAGGCAUGGACGACC
- apparent Kd [1]: 986 nM
- apparent Kd [2]: 47.3 nM

Sequence: UUAAUAAUACAAGGAUAUCUAUUGUUCUUAAGACAUACAUGAGGAUCACCCAUGUUAAUAUAUAUAGAGAAGGUGUAUUUUCAG
- apparent Kd [1]: 27.2 nM
- apparent Kd [2]: 20 nM

Sequence: UGUCGGAGCAGAGGAUAUUACAUGAGGAUCACCCAUGUAUGAACCAAUAGCUGGAAGCAGCAAUGUAAGAAGGCUGCUCCGACA
- apparent Kd [3]: 12.2 nM
- apparent Kd [4]: 137 nM

Sequence: ACAUGAGGAUCACCCAUGUAUACAUAGGAUAUUGAGGAUCAGGGAUGUUUUACAGGAUAUGUCUACAAGAAGGAUGCAAGUAAA
- apparent Kd [1]: 35.6 nM
- apparent Kd [2]: 30 nM

Sequence: AACUGGUGUGAGAAGGGACGUAUCUCCAUGAGGGCAGGGCUAUUAGAGAAGUCAGGAUAUCACAUGAGGAUCACCCAUGUGACG
- apparent Kd [3]: 8.33 nM
- apparent Kd [4]: 9.02 nM

Sequence: UUGUUAAGAGGAUAUACAUGAGGAUCACCCAUGUGAGAAGUCCAGGGCGUAUUUUCUUGUAGAAGGUUUAGCCC
- apparent Kd [3]: 25.1 nM
- apparent Kd [4]: 15.8 nM

Sequence: UACAGCGUAGAUAAUUAUGUUACAUGAGGAUCACCCAUGUCAUAGGAUAUGCAGUGGAAUACACUGCAGAAGGAUGCAUCGCUG
- apparent Kd [3]: 14.7 nM
- apparent Kd [4]: 18.5 nM

Sequence: UCGGCGCGAGGAUAUGCGGUUGCUUGGUAGGGUCGUGGCGUACAUGAGGAUCACCCAUGUAGAAGGCGCGCCGC
- apparent Kd [3]: 19.6 nM
- apparent Kd [4]: 25.9 nM

Sequence: AACAUGGUGCAGGAUAUCCAACAUAUCGCGAGAGGAGAAGGGUACACAUGAGGAUCACCCAUGUGUGGUCUGUU
- apparent Kd [3]: 29.3 nM
- apparent Kd [4]: 223 nM

Sequence: AUGGACGUCGUAGGAUAUGUAGGAUUCUCCUACAUGAGGAUCACCCAUGUUGACGUGGAGGACGGACAGAAGGACGGUGUCCAU
- apparent Kd [1]: 7.22 nM
- apparent Kd [2]: 4.8 nM

Sequence: CCACGUCACAUCUACAUGAGGAUCACCCAUGUCAAAAGACAUGAGGAUAUGCUACCUAAUUGGUAGCAGAAGGCAUGGACGUGG
- apparent Kd [1]: 982 nM
- apparent Kd [2]: 64.4 nM

Sequence: UGGAACAUGGGAGGAUAUGGGAUGAUAACAUGAGGAUCACCCAUGUUAAAGAUGCCGAGAGGCAACUAGAAGGCCCAUGUUCCU
- apparent Kd [1]: 368 nM
- apparent Kd [2]: 60.5 nM

Sequence: CAGCAAAGGUAGAAGGCAGUACUGAUACAGUACUGAGGAUAUACAUGAGGAUCACCCAUGUAAAAAAGCUGGAAAUAAAUAAAA
- apparent Kd [3]: 7.39 nM
- apparent Kd [4]: 10 nM

Sequence: UUGCUCGUGUGAGGAUAUGCCGCCGUUUCGGCUGCAGAAGGUACUAUAAUACAUGAGGAUCACCCAUGUCUCUGUUGUUUCGUG
- apparent Kd [1]: 27.6 nM
- apparent Kd [2]: 27.1 nM

Sequence: UUGGACCUAGGAUAUACAUGAGGAUCACCCAUGUUGGCGCACGCCCACCUGGACCCGAGUAGAAGGAGGAAAAU
- apparent Kd [3]: 26.1 nM
- apparent Kd [4]: 78.4 nM
